Published values of several laboratories.
Compare with care: the assays were run in different laboratories.
Target: Interleukin-1 receptor-associated kinase 4 (IRAK4, Homo sapiens, UniProt Q9NWZ3)
One construct used (Q9NWZ3 1-460): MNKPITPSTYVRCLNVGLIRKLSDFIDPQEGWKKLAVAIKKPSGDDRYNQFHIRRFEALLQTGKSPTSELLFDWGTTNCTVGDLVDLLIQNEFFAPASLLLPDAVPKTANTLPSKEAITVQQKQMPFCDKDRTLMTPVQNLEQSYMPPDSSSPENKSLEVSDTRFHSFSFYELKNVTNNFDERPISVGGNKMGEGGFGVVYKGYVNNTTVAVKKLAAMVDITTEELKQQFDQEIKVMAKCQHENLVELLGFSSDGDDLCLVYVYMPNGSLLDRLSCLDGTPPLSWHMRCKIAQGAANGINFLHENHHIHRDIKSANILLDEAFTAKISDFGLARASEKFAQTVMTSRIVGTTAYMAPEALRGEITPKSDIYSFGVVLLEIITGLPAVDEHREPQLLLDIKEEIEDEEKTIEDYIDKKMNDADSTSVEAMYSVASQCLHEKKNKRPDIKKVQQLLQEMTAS

| SMILES | read-out | technique | tested at | remaining binding |
| --- | --- | --- | --- | --- |
| COc1ncc2cc3ccccc3nc2c1C#N | cell-free assay | competition with immobilised ligand | 5 µM | 97% |
| O=C(c1ccc(Nc2ncc(Cl)c(-c3cc4ccccc4s3)n2)cc1)N1CCC(N2CCCC2)CC1 | binding | competition with immobilised ligand | 1 µM | 57% |
| O=C(Nc1ccc(Oc2ccc(F)cc2)cc1)N1CCc2ncccc2[C@H]1c1ccc(F)cc1 | cell-free assay | competition with immobilised ligand | 1 µM | 96% |
| CN(C)c1nccc(-c2cnn3ncccc23)n1 | binding | – | 1 µM | 73% |
| Cc1cnc(Nc2ccc(C(=O)N3CCC(N4CCCC4)CC3)cc2)nc1-c1cc2ccccc2s1 | binding | competition with immobilised ligand | 1 µM | 45% |
| O=C(NCCCC1CCCCC1)c1ccc(CNC(=O)c2cnn(-c3ccccc3)c2C(F)(F)F)cc1 | cell-free assay | competition with immobilised ligand | 0.1 µM | 100% |
| CCN1CCN(Cc2ccc(C(=O)Nc3ccc(C)c(Oc4ccc5c(c4)CC(=O)N5)c3)cc2C(F)(F)F)CC1 | binding | competition with immobilised ligand | 1 µM | 84% |
| O=C(NCC1CCOCC1)c1n[nH]cc1NC(=O)c1c(F)cccc1F | binding | competition with immobilised ligand | 1 µM | 100% |
| O=C(NCc1ncc(C(F)(F)F)cc1Cl)c1ccc2c(c1)C1(CCS(=O)(=O)CC1)[C@H](C1CC1)N2S(=O)(=O)c1ccc(F)cc1 | cell-free assay | competition with immobilised ligand | 1 µM | 100% |
| O=C(c1ccc(Nc2ncc(Cl)c(-c3ccc(Cl)s3)n2)cc1)N1CCC(N2CCCC2)CC1 | binding | competition with immobilised ligand | 1 µM | 60% |
| C[C@@H]1CCN(c2nccc(-c3cnn4ncccc34)n2)C1 | binding | – | 1 µM | 100% |
| C[C@H](c1ccnc(Nc2nc3ccc(-c4cc(N(C)C)ncn4)cc3[nH]2)c1)N1CCN(C(=O)CC(F)(F)F)CC1 | cell-free assay | competition with immobilised ligand | 0.1 µM | 100% |
| c1cnn2ncc(-c3ccnc(N4CCC45COC5)n3)c2c1 | binding | – | 1 µM | 79% |
| COc1cnc(Nc2cccc(S(N)(=O)=O)c2)nc1N1CCN(c2ccccc2)C(=O)C1 | binding | competition with immobilised ligand | 1 µM | 88% |
| COc1ccnn2ncc(-c3ccnc(N(C)C)n3)c12 | binding | – | 1 µM | 80% |
| CCS(=O)(=O)c1cc2cc(C[C@@](O)(CC(C)(C)c3ccc(F)cc3C(N)=O)C(F)(F)F)[nH]c2cn1 | cell-free assay | competition with immobilised ligand | 1 µM | 100% |
| N[C@@H]1CCN(c2nccc(-c3cnn4ncccc34)n2)C1 | binding | – | 1 µM | 99% |
| Cn1cc(Cl)c2c(Oc3c(F)cc(Nc4cc(Cl)nc(N)n4)cc3F)ccnc21 | cell-free assay | competition with immobilised ligand | 0.1 µM | 90% |
| FC(F)(F)Oc1cccc(-c2cnc3ccc(-c4ccncc4)nn23)c1 | cell-free assay | competition with immobilised ligand | 5 µM | 1.6% |
| CN(C)c1nccc(-c2cnc3ncccn23)n1 | binding | – | 1 µM | 74% |
